Source: article PMC5093073 (Cancer prevention research (Philadelphia, Pa.), 2016)
Entries after “also recorded” stand apart in the source; their conditions may differ. Like-named read-outs stand apart in the source and are kept apart here.

Legend:
[1] = tested on: COX-derived PGE2 in A549 lung adenocarcinoma cells; assay: PGE2 biosynthesis from [2H8]AA in A549 cells; format: cell-based, human; conditions: for inhibition of PGE2 synthesis: IL-1β-activated A549, 100 nM inhibitor
Outline: (§1)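 Cells grown in DMEM with 10% FBS at 37°C, 5% CO₂, then given 1 ng/ml IL-1β for 24 h at 90% confluence to induce COX-2. In albumin-free medium, cells were preincubated for 30 min at 37°C with graded concentrations of test compound. Then 2.0 µM [²H₈]AA was added for 15 min, and the medium was harvested for GC/NICI/MS measurement of [²H₈]-PGE₂.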

[2] = tested on: COX-1 in human washed platelets; assay: Prostanoid; format: cell-based; conditions: 100 nM inhibitor; for effect on TxB2 synthesis by washed platelets: platelets without A549 cells
[3] = tested on: systemic PGE2 biosynthesis; assay: Urinary PGE-M; format: in vivo, human; conditions: for reduction in extra-platelet PGE2 production: corrected for platelet-derived PGE2, aspirin 81 mg daily 2 weeks; for reduction of urinary PGE-M levels: aspirin 81 mg daily 2 weeks
[4] = tested on: platelet TxB2 production; assay: Serum thromboxane B2 levels in healthy volunteers; format: in vivo, human; conditions: aspirin 81 mg daily 2 weeks
[5] = tested on: COX-derived PGE2 in HCC827 lung adenocarcinoma cells; assay: PGE2 biosynthesis from [2H8]AA in HCC827 cells; format: cell-based; conditions: Homo sapiens, HCC827, read-out: IC50 for inhibition of PGE2 biosynthesis
[6] = tested on: COX-derived PGE2 in H2122 lung adenocarcinoma cells; assay: PGE2 biosynthesis from [2H8]AA in H2122 cells; format: cell-based, human
Outline: as §1

[7] = tested on: COX-derived PGE2 in HCA-7 colon cancer cells; assay: PGE2 biosynthesis from [2H8]AA in HCA-7 cells; format: cell-based; conditions: Homo sapiens
Outline: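 HCA-7 cells were grown in DMEM with 10% FBS at 37°C, 5% CO₂, without IL-1β activation. In albumin-free medium, cells were preincubated for 30 min at 37°C with test compound. Then 2.0 µM [²H₈]AA was added and incubation continued for 15 min. The harvested medium was analysed by GC/NICI/MS for [²H₈]-PGE₂.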

[8] = tested on: COX-derived PGE2 in HT-29 colon cancer cells; assay: PGE2 biosynthesis from [2H8]AA in HT-29 cells; format: cell-based; conditions: Homo sapiens, HT-29, read-out: IC50 for inhibition of PGE2 biosynthesis
[9] = target: T1, COX-2 (Homo sapiens, UniProt P35354); format: cell-based; conditions: IL-1β-activated A549, pretreated with 100 µM aspirin
T1 sequence (P35354 18-604): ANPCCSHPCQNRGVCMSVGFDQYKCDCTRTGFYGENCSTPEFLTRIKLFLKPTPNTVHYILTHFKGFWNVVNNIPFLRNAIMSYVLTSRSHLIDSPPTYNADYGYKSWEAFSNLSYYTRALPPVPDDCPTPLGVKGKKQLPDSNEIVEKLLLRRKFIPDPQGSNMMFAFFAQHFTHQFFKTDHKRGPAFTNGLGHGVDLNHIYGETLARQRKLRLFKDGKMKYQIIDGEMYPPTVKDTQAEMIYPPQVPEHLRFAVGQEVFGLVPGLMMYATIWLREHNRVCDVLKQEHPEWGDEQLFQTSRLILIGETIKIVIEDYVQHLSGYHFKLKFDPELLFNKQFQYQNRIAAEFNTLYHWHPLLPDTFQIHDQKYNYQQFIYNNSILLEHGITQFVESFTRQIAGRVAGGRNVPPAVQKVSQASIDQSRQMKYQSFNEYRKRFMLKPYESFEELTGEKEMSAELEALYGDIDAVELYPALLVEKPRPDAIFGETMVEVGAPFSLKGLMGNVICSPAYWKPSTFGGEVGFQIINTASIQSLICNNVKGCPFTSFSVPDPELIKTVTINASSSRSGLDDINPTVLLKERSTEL

[10] = tested on: platelet-A549 cell aggregates; format: cell-based, human; conditions: platelets from blood treated with 100 µM aspirin 40 min, washed, ADP-activated
[11] = tested on: adenocarcinoma metastasis; conditions: cited from earlier work
[12] = tested on: systemic PGE2 biosynthesis; conditions: ibuprofen 800 mg 4 times daily; cited from earlier work

CS(=O)(=O)Nc1ccc([N+](=O)[O-])cc1OC1CCCCC1 [NS-398]
inhibition of PGE2 synthesis [1]: fully blocks
effect on PGE2 production in washed platelets [2]: does not block
effect on TxB2 synthesis by washed platelets [2]: did not inhibit; also recorded: does not block

CC(=O)Oc1ccccc1C(=O)O [aspirin, acetyl salicylic acid]
reduction in extra-platelet PGE2 production ([3]; females): 55.4%
reduction of urinary PGE-M levels ([3]; healthy females): 56%
reduction of urinary PGE-M levels ([3]; healthy males): 39%
reduction in extra-platelet PGE2 production ([3]; males): 38.6%
reduction of serum thromboxane B2 levels [4]: 96.6%
IC50 [5]: 22.5 ± 3.2 µM
IC50 ([1]; Homo sapiens, A549, read-out: IC50 for inhibition of PGE2 biosynthesis): 7.2 ± 1.1 µM
IC50 ([6]; Homo sapiens, NCI-H2122, read-out: IC50 for inhibition of PGE2 biosynthesis): 15 ± 1.3 µM
IC50 ([7]; HCA-7, read-out: IC50 for inhibition of PGE2 biosynthesis): 3.9 ± 0.7 µM
IC50 [8]: 8.9 ± 1.2 µM
blockade of COX-2 labeling by fluorocoxib A [9]: effectively blocked COX-2 labeling; also recorded: inhibited COX-2 associated fluorocoxib A fluorescence
COX-2 protein expression in A549 cells [10]: still upregulated
PGE2 production by platelet-A549 aggregates [10]: significantly inhibited; also recorded: effectively blocked
hazard ratio for later metastasis ([11]; adenocarcinomas other than those of the colon): 0.47
hazard ratio for later metastasis ([11]; colon cancers, no metastasis at diagnosis, 95% CI 0.03–0.56, p=0.007): 0.13
reduction of development of metastases ([11]; patients who develop cancer while receiving aspirin): 69%

Cc1onc(-c2ccccc2)c1-c1ccc(S(N)(=O)=O)cc1 [valdecoxib]
inhibition of PGE2 synthesis [1]: fully inhibited
inhibition of PGE2 synthesis ([6]; H2122, 100 nM inhibitor): fully inhibited
inhibition at 0.1 µM ([7]; HCA-7, read-out: inhibition of PGE2 synthesis): 60%
effect on TxB2 synthesis by washed platelets [2]: no effect

CC(C)Cc1ccc(C(C)C(=O)O)cc1 (stereo not drawn) [ibuprofen]
reduction of PGE2 production in humans [12]: 63%
